Compound activity: PubChem BioAssay, several laboratories
Shown are actives, neighbours in structure and some others; about 1.8% of the full set was active somewhere.
Beta2AR agonist = beta2AR agonists driving receptor internalization, primary screen, cell-based, FAP fluorogen, flow cytometry | Beta-2 adrenergic receptor (Homo sapiens), P07550 | Am2.2-beta2AR cells | response, % (test concentration not listed) | 340,000 compounds, 0.43% hits;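 active = response above a set limit, near 3 SD of response in nonfluorescent compounds, cut at about 42% in these data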
APJ antag = antagonists of human apelin receptor APJ, primary screen, CHO-K1 cells, beta-arrestin complementation, luminescence; P35414; 330,000 compounds, 0.32% hits; inhibition, % at 20 µM;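 active = inhibition above about 40% at 20 µM, limit read from the data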;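 also: cells challenged with 10 nM apelin-13 agonist together with compound; plate controls were apelin-13 plus DMSO wells for no effect and DMSO wells lacking apelin-13 for full effect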
CXCR6 block = CXCR6 receptor inhibitors, primary screen, cell-based, beta-arrestin, luminescence, CHO-K1 PathHunter, 1536-well; C-X-C chemokine receptor type 6 (Homo sapiens), O00574; inhibition, % at 20 µM; 360,000 compounds, 0.36% hits; AID 602244, 2012; in the data active = inhibition above about 34%, passing the limit was not always enough;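 also: antagonist mode with CXCL16 agonist at 10 nM final; 0% = 10 nM CXCL16 with DMSO and 100% = unstimulated wells without agonist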
APJ agonist = agonists of human apelin receptor APJ, primary screen, CHO-K1 cells, PathHunter beta-arrestin, luminescence; 330,000 compounds, 0.11% hits; P35414; activation, % at 20 µM; 0% DMSO wells, 100% apelin;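 active = activation more than six SD over the plate average, tested at 20 µM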;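 also: 0% = DMSO alone and 100% = apelin-13 at 10 nM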
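assay system = CHO-K1 APJ beta-arrestin complementation cell line | input = cell density 1000 per well | dosing = compound 20 µM once, DMSO 1% | timing = compound 90 min 25 °C, reagent 1 h | measured by = luminescence from split beta-galactosidase complementation, Galacton Star/Emerald II substrate | read-out basis = APJ agonist activity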
CCR6 antagonist = CCR6 receptor antagonists, primary screen, cell-based, CHO-K1, luminescence, beta-arrestin, uHTS; AID 493098, 2011; inhibition, % at 20 µM; CHO-K1 CCR6 PathHunter beta-arrestin, CCL20-stimulated; 340,000 compounds, 0.49% hits; C-C chemokine receptor type 6 (Homo sapiens), P51684;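 active = compounds whose inhibition of the agonist-driven luminescence signal at 20 µM reaches about 50%, limit read from the data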;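 also: cells stimulated with CCL20 at 14 nM final; plate controls were DMSO with CCL20 for no effect and DMSO without agonist for full effect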
EBI2 block = EBI2 receptor antagonists, beta-arrestin recruitment, primary screen, cell-based, luminescence, 7a,25-OHC stimulation, uHTS. G-protein coupled receptor 183 (Homo sapiens), P32249. 7a,25-OHC stimulated. inhibition, % at 5 µM. 360,000 compounds, 0.81% hits. AID 651636, 2012; in the data active = inhibition above about 38%;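 also: enzyme fragment complementation signal reports receptor beta-arrestin coupling in cells; 0% = agonist plus DMSO wells and 100% = wells without agonist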
Target sequence (P32249 whole entry, looked up, the tested form may be a part): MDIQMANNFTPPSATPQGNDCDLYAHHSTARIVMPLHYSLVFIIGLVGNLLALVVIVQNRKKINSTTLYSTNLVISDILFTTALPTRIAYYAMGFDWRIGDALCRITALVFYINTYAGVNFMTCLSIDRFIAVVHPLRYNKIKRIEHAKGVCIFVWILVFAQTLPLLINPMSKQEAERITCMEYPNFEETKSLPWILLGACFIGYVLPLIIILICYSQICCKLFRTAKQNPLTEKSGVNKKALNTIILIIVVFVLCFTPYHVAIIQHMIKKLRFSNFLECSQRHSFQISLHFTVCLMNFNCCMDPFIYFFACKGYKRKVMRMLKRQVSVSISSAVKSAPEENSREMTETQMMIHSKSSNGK
APJ antag confirm = APJ antagonists blocking beta-arrestin recruitment, confirmation, cell-based, luminescence, single concentration, uHTS hits. shares compounds with APJ antag. antagonist mode. inhibition, % at 20 µM. 950 compounds, 66% hits; in the data active = inhibition above about 50%
CXCR6 antag conf = CXCR6 receptor antagonists, confirmation, cell-based, single concentration, beta-arrestin, luminescence; shares compounds with CXCR6 block; inhibition, % at 20 µM; AID 602409, 2012; 700 compounds, 65% hits; CHO-K1 CXCR6 PathHunter beta-arrestin;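 active = mean inhibition over four retests above 40%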;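 also: receptor stimulated with 10 nM CXCL16 agonist; beta-galactosidase fragment complementation upon beta-arrestin recruitment to receptor; plate controls were CXCL16 plus DMSO for no effect and DMSO without CXCL16 for full effect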
EBI2 antag conf = EBI2 antagonist hit retest, beta-arrestin, confirmation, cell-based, single concentration, luminescence, 7a,25-OHC stimulation; shares compounds with EBI2 block; 7a,25-OHC antagonism; inhibition, % at 5 µM; 2,400 compounds, 29% hits; AID 651997, 2013;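 active = inhibition of at least 50%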
EBI2 ag = EBI2 agonist activity of antagonist hits, confirmation, counter-screen for EBI2 antagonist project, cell-based, single concentration, agonist mode, luminescence. activation, % at 5 µM. 2,400 tested, under 10 active. shares compounds with EBI2 block. EBI2-expressing cells, 60 min; 0% vehicle, 100% 7α,25-dihydroxycholesterol control;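 active = activation of at least 50%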
bGal counter = E. coli beta-galactosidase enzyme inhibition, confirmation, counter-screen for EBI2 antagonist project, biochemical, luminescence, single concentration | shares compounds with EBI2 block | AID 652176, 2013 | purified beta-galactosidase, luminescent Galacton Star, 15 min | 2,400 compounds, 1% hits | inhibition, % at 5 µM;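 active = replicate-average signal at least 3 plate SD below neutral wells, shown as high inhibition, flagging enzyme-inhibiting false positives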;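 also: 0% = DMSO wells with enzyme and 100% = wells lacking enzyme; higher means stronger loss of beta-gal luminescence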
The depositor's hits bear a star; . = no result shown.

SMILES | Beta2AR agonist | APJ antag | CXCR6 block | APJ agonist | CCR6 antagonist | EBI2 block | APJ antag confirm | CXCR6 antag conf | EBI2 antag conf | EBI2 ag | bGal counter
Cc1ccc(-c2noc(CNC(=O)COc3ccccc3C)n2)cc1 | 0.6 | -37.2 | 6.3 | -3.3 | -19.0 | -0.7 | . | . | . | . | .
CCc1ccc(C(=O)NNc2ccc(C)c(Cl)c2)cc1 | 1.2 | 52.7* | 9.5 | -9.2 | 38.4 | 46.2* | 80.5* | . | 22.9 | -2.7 | -8.1
Cc1ccc(OCCN2C(=O)c3ccccc3C2=O)c([N+](=O)[O-])c1 | -30.6 | 47.9* | 52.8* | -4.8 | 46.3 | 61.6* | 66.2* | 58.3* | 51.7* | -0.2 | 7.4
O=P(c1ccccc1)(c1ccccc1)c1cc(S(=O)(=O)O)ccc1O | -2.3 | 1.7 | -3.1 | -0.4 | 4.3 | 3.3 | . | . | . | . | .
O=C1C(Cc2ccccc2)Nc2ncnc(N3CCN(c4ccccc4)CC3)c2N1Cc1ccc(Cl)cc1 (centres undefined) | 1.0 | 65.4* | 67.9* | -16.8 | 77.6* | 64.6* | 103.9* | 69.8* | 70.6* | -3.6 | 39.4*
COc1ccc(-c2cc(C(F)F)n3ncc(C(=O)N4CCc5ccccc54)c3n2)cc1 | 0.1 | 6.2 | -6.4 | -4.6 | 27.4 | 16.6 | . | . | . | . | .
COc1ccc(S(=O)(=O)N(C)C[C@@H]2Oc3cc(C#CC4CCCCC4)ccc3S(=O)(=O)N([C@@H](C)CO)C[C@@H]2C)cc1 | . | . | 9.7 | . | . | 28.8 | . | . | . | . | .
CC1CCN(S(=O)(=O)c2cn(CC(=O)Nc3cccc(C#N)c3)cn2)CC1 | -0.2 | 2.7 | -8.4 | -1.0 | 15.8 | -5.8 | . | . | . | . | .
C/C(=N/NC(=O)c1ccc(C(C)(C)C)cc1)c1ccccn1 | 16.7 | 69.1* | 77.4* | -18.7 | 93.8* | 74.3* | 88.2* | 82.2* | 87.0* | -3.4 | 6.6
C/C(=N\NC(=O)c1cccc(Br)c1)c1ccccn1 | 1.1 | 66.6* | 30.6 | -18.1 | 65.3* | 67.1* | 59.3* | . | 81.8* | -1.9 | 9.1
CC(C)(C)C(=O)NCc1ccc(C(=O)CSc2nnc(-c3ccncc3)n2C2CC2)s1 | 1.6 | -0.3 | -13.7 | -2.4 | 9.2 | -7.1 | . | . | . | . | .
COc1ccc(CN2C(=O)C(Cc3ccccc3)Nc3ncnc(N4CCN(c5ccccc5)CC4)c32)cc1 (centres undefined) | -2.9 | 52.9* | 70.4* | -20.7 | 80.1* | 44.1* | 110.0* | 68.2* | 39.8 | -1.8 | 32.5*
